Compound activity: PubChem BioAssay, several laboratories
GRIN3A LBD mod = binders of NR3A ligand-binding domain, primary screen, biophysical, differential scanning fluorimetry, uHTS; Tm shift relative to glycine control, % at 25 µM; hit rate 2.5% among 340,000; NR3A LBD differential scanning fluorimetry, Tm shift; 0% = protein alone, 100% = glycine-bound protein; AID 1259313, 2017; Glutamate receptor ionotropic, NMDA 3A (GRIN3A) ligand-binding domain;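 active = melting temperature shift of at least 10% of the positive control shift, at one fixed dose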
Cardio protect = cardioprotection against H2O2-induced cell death, primary screen, uHTS, H9c2 cells, ATPLite luminescence; protection from H2O2 cell death, % at 20 µM; H9c2 cardiomyocytes, H2O2 injury protection, 2 h; hit rate 0.63% among 360,000;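 active = compounds giving at least 50% protection of heart cells from peroxide-induced death in the single-dose screen, raw or plate-pattern-corrected value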;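 note: 0% = DMSO wells with peroxide and 100% = DMSO wells without peroxide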
Arr AP2 block = inhibitors of beta-arrestin/AP2 binding, primary screen, biochemical, GPCR trafficking, flow cytometry; beta-arrestin 1 C-terminal peptide binding to AP2 beta2-adaptin appendage (human); FITC-arrestin peptide / GST-AP2 beads; AP2 beta2 appendage carries R879A mutation; hit rate 0.31% among 340,000; inhibition, % at 10 µM; AID 504490, 2011;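 active = inhibition above a set limit, near 3 SD of compounds lacking own fluorescence, cut at about 54% in these data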;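 note: plate controls were DMSO wells for no effect and 5 µM unlabelled arrestin peptide for full effect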
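Assay system: GST-AP2 R879A bound to glutathione beads, E. coli-expressed; Medium: PBS with 0.05% Tween 20 and 0.1% BSA; Also added: fluorescein-tagged arrestin peptide at 50 nM final; Timing: 12 min plus 1 h, RT; Measured by: flow cytometry, FL1 (488/535 nm); Evaluation: percent drop in bead-associated FITC signal.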
SENP1 inh = human SENP1 catalytic domain inhibitors, primary screen, biochemical, FRET, uHTS; inhibition, % at 10 µM; Sentrin-specific protease 1 (Homo sapiens), Q9P0U3; AID 624204, 2012; hit rate 0.21% among 360,000; recombinant SENP1 catalytic domain, CyPet-SUMO1-YPet FRET cleavage;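 active = inhibition at least 30% at 10 µM, raw YFP signal under a set limit, fluorescence ratio 0.5 to 1.5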;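 note: 0% = enzyme with DMSO and 100% = no enzyme wells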
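Test system: hSENP1 catalytic domain, recombinant; Amount: 20 pM final SENP1 enzyme; Medium: Tris pH 8 buffer plus EDTA, NaCl, BME, BSA, NP40, catalase; Schedule: 50 min enzyme reaction, room temperature, light-protected; Technique: FRET fluorescence in CFP and YFP emission channels; Controls: no-enzyme wells low, DMSO-plus-enzyme wells high control.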
hiPSC survival = enhancers of single-cell hiPSC survival, primary screen, ATPlite luminescence; 100% = ROCK inhibitor wells, 0% = DMSO; survival enhancement, % at 20 µM; hit rate 0.044% among 360,000; in the data active = survival enhancement above about 18%;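 note: cells exposed to compounds for 16 hours before the ATP read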
FAS TE block = FAS thioesterase domain inhibitors, primary screen, biochemical, fluorescence intensity, uHTS | hit rate 0.67% among 360,000 | Fatty acid synthase (Homo sapiens), P49327 | recombinant FAS-TE, OMFH fluorogenic substrate, fluorescence endpoint | inhibition, % at 15 µM;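 active = compounds whose normalised, plate-corrected inhibition of enzyme fluorescence in the single-dose primary screen is 50% or more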;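 note: 0% = DMSO with enzyme and 100% = substrate without enzyme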
The depositor's hits bear a star; x = no result shown. Most compounds without a hit are left out; they make up all but 4% or so of the library.

SMILES	GRIN3A LBD mod	Cardio protect	Arr AP2 block	SENP1 inh	hiPSC survival	FAS TE block
COCc1cc(C)nc(OCC(=O)N/N=C/c2ccc(O)cc2O)c1C#N	5	52*	6	0	2	-10
N#C/C(=C\c1c[nH]c2ccc(Br)cc12)c1ccccn1	22*	-20	9	-48	1	0
CCN(CC)CCn1c(NC(=O)c2ccc(Cl)cc2)nc2ccccc21	0	62*	0	3	0	-11
CNc1cc(-c2cnn(CC(C)C)c2)ncn1	x	1	x	0	0	-7
Clc1ccc2nc(-c3ccncc3)cc(-c3ccccc3)c2c1	24*	-5	42	0	0	0
CCOC(=O)c1c(-c2ccc(OC)cc2)oc2ccc(O)cc12	-5	-9	-14	-6	0	22
Cc1nc2ccc(NC(=O)c3sccc3C)cc2s1	32*	-10	-7	-1	-2	-9
CC1CCCC(C)N1C(=O)COC(=O)c1nn(C)c(=O)c2ccccc12 (configuration not stated)	-1	-1	-9	2	0	-4
O=C(Nc1c2c(nn1-c1ccccc1)CS(=O)(=O)C2)c1ccc(Br)o1	x	5	x	0	0	-3
COC(=O)CC1(C(=O)OC)Nc2cc(Cl)c(Cl)cc2S(=O)(=O)N1O (configuration not stated)	x	7	x	0	2	7
Cc1cc(Cl)nc(-c2ccccc2O)n1	0	-5	1	3	0	6
CC(C)NC(=O)C1(C)CN(S(C)(=O)=O)CC(=O)N1CC(F)(F)F (configuration not stated)	x	x	x	2	x	x
Cc1ccc(CN2C(=O)N/C(=C\c3ccc(N4CCOCC4)cc3)C2=O)cc1	17*	-3	4	-46	-1	-1
O=S1(=O)N[C@@H](Cc2ccccc2)COc2ccc(Cl)cc21	x	0	x	3	-1	5
CCOc1cccc(SCc2noc(C(=O)NCC3CCCO3)c2C(=O)O)c1 (configuration not stated)	17*	-1	0	2	-2	-11
CNc1nc(NCC2CCCCC2)c2sccc2n1	x	-24	x	0	-1	0
O=C(NNC(=S)Nc1cccc(C(F)(F)F)c1)c1cccc(Cl)c1	25*	-28	-2	1	-3	17
CC(OC(=O)CCc1nc2ccccc2c(=O)[nH]1)C(=O)Nc1ncc(Cl)cc1Cl (configuration not stated)	0	2	4	-1	2	-4
COc1cc(/C=N/N2CCOCC2)ccc1OCc1ccc(Cl)cc1	22*	-9	6	0	0	14
O=C(CN1CCN(C(=O)CCC(=O)N2CCC(c3ccccc3)=N2)CC1)Nc1ccc(F)cc1	18*	-2	-1	-1	0	0
O=c1oc([C@@H](O)c2ccccc2)cc2ccccc12	10*	5	-3	1	-3	-5
CCCCC[C@H]1CN(Cc2ccccc2)C(=O)[C@@H]1CC(=O)NCc1ccc(OC)cc1	-2	-12	9	1	-2	19
O=C(NCc1ccccc1Cl)c1ccccc1Oc1ccccc1	11*	-6	-1	-1	1	29
Cc1ccc2nc(-c3ccccc3)cn2c1	-1	-32	-13	-1	-4	-8
FC(F)C(F)(F)c1cc(-c2ccc(Cl)cc2)n[nH]1	5	-18	-15	1	0	19
COc1ccc(NC(=O)CC2C(=O)N(c3ccc(Cl)cc3)C(=S)N2NC(=O)c2cccc(F)c2)cc1 (configuration not stated)	16*	4	6	1	0	-10
